SENP7 block – SENP7 protease inhibitors, primary screen, biochemical, luminescence, uHTS | Sentrin-specific protease 7 (Homo sapiens), Q9BQF6 | recombinant SENP7, Z-RLRGG-aminoluciferin luminescence, 40 min | inhibition, % at 5 µM | 330,000 tested, 1.5% active | AID 434973, 2010;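 active = inhibition above about 50% at the single test dose, limit read from the data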;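 note: plate controls were DMSO with enzyme for no effect and no enzyme buffer wells for full effect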
Target sequence (Q9BQF6 706-1050 limits assumed): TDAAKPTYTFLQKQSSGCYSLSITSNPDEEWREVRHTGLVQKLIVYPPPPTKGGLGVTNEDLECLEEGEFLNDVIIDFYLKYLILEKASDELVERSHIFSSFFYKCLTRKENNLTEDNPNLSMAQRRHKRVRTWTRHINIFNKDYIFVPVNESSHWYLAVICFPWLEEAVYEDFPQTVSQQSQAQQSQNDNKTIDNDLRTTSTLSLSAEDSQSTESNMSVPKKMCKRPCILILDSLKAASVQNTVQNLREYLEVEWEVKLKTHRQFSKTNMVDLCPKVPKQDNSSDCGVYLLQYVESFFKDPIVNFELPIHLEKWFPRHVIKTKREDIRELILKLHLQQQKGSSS
SENP6 inh – SENP6 protease inhibitors, primary screen, biochemical, luminescence, uHTS. inhibition, % at 10 µM. Sentrin-specific protease 6 (Homo sapiens), Q9GZR1. AID 2599, 2010. Recombinant SENP6 catalytic domain, aminoluciferin luminescence. 330,000 tested, 1.8% active;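 active = inhibition above about 50% at the single tested dose, limit read from the data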;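 note: plate controls were DMSO wells with enzyme for no effect and DMSO wells lacking enzyme for full effect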
Apaf1 inhib – inhibitors of human Apaf-1 apoptosome, primary screen, biochemical, DEVD-Rh110 fluorescence, uHTS | 330,000 tested, 0.71% active | AID 489030, 2010 | reconstituted apoptosome caspase-3 activity | inhibition, % at 20 µM; active = inhibition of at least 40% at 20 µM;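 note: plate controls were DMSO wells for no effect and DEVD-CHO caspase inhibitor wells for full effect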
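System: Apoptosome proteins | Medium: Hepes pH 7.5 with detergent and BSA | Also added: Cytochrome c trigger plus (Z-DEVD)2-Rh110 caspase-3 substrate | Incubation: 30 min compound preincubation, 50 min activation, room temperature | Detection: Rhodamine 110 fluorescence at Ex 480/Em 540 nm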
SENP8 block-1 – human SENP8 protease inhibitors, primary screen, biochemical, fluorescence, Nedd8 protein substrate, uHTS; AID 602440, 2012; Sentrin-specific protease 8 (Homo sapiens), Q96LD8; recombinant SENP8; inhibition, % at 20 µM; 360,000 tested, 0.64% active; in the data active = inhibition mostly above about 40%, no sharp cut-off; inactive = mostly below about 27%
SENP1 inh – human SENP1 catalytic domain inhibitors, primary screen, biochemical, FRET, uHTS. inhibition, % at 10 µM. recombinant SENP1 catalytic domain, CyPet-SUMO1-YPet FRET cleavage. 360,000 tested, 0.21% active;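 active = inhibition at least 30% at 10 µM, raw YFP signal under a set limit, fluorescence ratio 0.5 to 1.5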;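 note: 0% = enzyme with DMSO and 100% = no enzyme wells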
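Compound: 10 µM single point, 0.5% DMSO; Test system: hSENP1 catalytic domain, recombinant; Timing: 50 min reaction at room temperature; Technique: FRET, CFP and YFP emission; Control set: no-enzyme wells low, DMSO-plus-enzyme wells high control.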
SENP8 block-2 – SENP8 protease inhibitors, primary screen, biochemical, luminescence | inhibition, % at 10 µM | AID 2540, 2010 | purified SENP8, Z-RLRGG-aminoluciferin cleavage | Sentrin-specific protease 8 (Homo sapiens), Q96LD8 | 330,000 tested, 1.2% active; in the data active = inhibition above about 50%
SENP8 conf – SENP8 protease inhibitors, retest, confirmation, biochemical, luminescence, single concentration. shares compounds with SENP7 block. Recombinant SENP8, Z-RLRGG-aminoluciferin luminescence, 60 min. inhibition, % at 12.5 µM. 6,200 tested, 40% active;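 active = mean inhibition across replicates above about 50%, limit read from the data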
SENP6 confirm – SENP6 protease inhibitors, confirmation, biochemical, luminescence, single concentration; shares compounds with SENP7 block; recombinant SENP6, Z-RLRGG-aminoluciferin luminescence; inhibition, % at 12.5 µM; 6,200 tested, 58% active; AID 488915, 2010
SENP7 confirm – SENP7 protease inhibitors, retest, confirmation, biochemical, luminescence, single concentration. shares compounds with SENP7 block. recombinant SENP7, Z-RLRGG-aminoluciferin luminescence, 40 min. AID 488917, 2010. 6,200 tested, 69% active. inhibition, % at 12.5 µM
Casp3 select – caspase-3 protease inhibitors, confirmation, selectivity assay for SENP inhibitor project, biochemical, single concentration | purified caspase-3, Z-DEVD-aminoluciferin luminescence, 60 min | shares compounds with SENP7 block | inhibition, % at 12.5 µM | AID 488918, 2010 | 6,200 tested, 60% active;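 active = mean inhibition above about 50%, limit read from the data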;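 note: plate controls were enzyme with DMSO for no effect and wells without caspase-3 for full effect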
SENP luc ctr – luminescence interference (SENP counter-screen). shares compounds with SENP7 block. Pre-incubated SENP8/Z-RLRGG-aminoluciferin, luciferase luminescence interference. inhibition, % at 12.5 µM. 6,200 tested, 39% active;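 active = mean inhibition above about 50% when retested at one dose, limit read from the data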;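 note: plate controls were DMSO wells with completed reaction for no effect and substrate without enzyme for full effect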
* = called active by the depositor; i = inactive; . = no result given. In the library only some 2.9% were active in any assay of this set; here they are far more common.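 Rule for the calls, unless noted: active = mean inhibition above about 50% in the one-dose retest (limit read from the data); inactive = the rest.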

SMILES | SENP7 block | SENP6 inh | Apaf1 inhib | SENP8 block-1 | SENP1 inh | SENP8 block-2 | SENP8 conf | SENP6 confirm | SENP7 confirm | Casp3 select | SENP luc ctr
COC(=O)C1=C(C)N(Cc2ccccc2)C(=NCCc2cccnc2)N[C@H]1c1ccccc1 | 0 | 5 | 8 | 1 | -3 | 3 | . | . | . | . | .
CC(C)Cc1nnc(NC(=O)CC(=O)Nc2ccccc2C(=O)O)s1 | 40 | 70* | 1 | 13 | 0 | 53* | -1 | 67* | 88* | 89* | 55*
COc1ccc(C(N)c2nccc3cc(OC)c(OC)cc23)cc1OC (stereo unspecified) | 70* | 75* | 18 | -83 | -43 | 49 | -26 | -13 | -6 | -9 | -7
COc1ccc(-c2ccc3c(c2)S(=O)(=O)c2cccc(C(=O)NC4CC4)c2C3=O)cc1OC | -4 | -4 | -14 | -13 | -5 | 4 | . | . | . | . | .
Cc1cc(C(=O)COC(=O)c2ccccc2O)c(C)n1CC1CCCO1 (stereo unspecified) | 97* | 97* | 2 | -21 | 1 | 95* | 98* | 99* | 102* | 88* | 56*
COc1ccc(C2C(C(C)=O)=C(O)C(=O)N2c2cccnc2)c(OC)c1 (stereo unspecified) | 11 | 6 | 13 | 3 | 3 | 3 | . | . | . | . | .
O=C(O)c1ccc(N/N=C/c2ccc(-c3ccc(Cl)cc3Cl)o2)cc1 | 8 | 22 | 5 | -365 | -32 | 12 | . | . | . | . | .
COC(=O)[C@]12CCCCC=C1N(Cc1ccc(Cl)cc1Cl)C(=O)[C@H](CC(=O)NCc1cccc(C(F)(F)F)c1)C2 | . | . | . | 7 | 1 | . | . | . | . | . | .
CCC(=O)Nc1nc(C)c(-c2csc(Nc3ccccn3)n2)s1 | 44 | 23 | 17 | -214 | -1 | 59* | 52* | 69* | 86* | 30 | 58*
O=C(COC(=O)c1cccs1)c1ccc2c(c1)OCCO2 | 14 | 95* | 6 | 14 | 3 | 80* | 99* | 99* | 102* | 97* | 97*
c1ccc(-c2noc(-c3ccc4c(c3)OCO4)n2)cc1 | 100* | 97* | 4 | -8 | 2 | 93* | 92* | 88* | 96* | 94* | 31
Cc1ccc(C(=O)Nc2ccsc2C(=O)O)cc1 | 94* | 94* | 6 | 15 | 0 | 92* | 1 | 97* | 102* | 98* | 96*
Cc1sc(NC(=O)c2ccc(Cl)s2)c(C(N)=O)c1C | 52* | 60* | -12 | -50 | 0 | 1 | -2 | -2 | 5 | 28 | 5
c1ccc(-c2ccc3sccc3n2)cc1 | 85* | 83* | 5 | 16 | 2 | 75* | 36 | 78* | 94* | 79* | 57*
O=C(c1ccco1)N1CCN(c2ncnc3c(-c4ccc(Cl)cc4)nsc23)CC1 | 9 | -3 | 13 | -289 | -1 | 6 | . | . | . | . | .
CC(=O)Nc1n[nH]c(=S)s1 | . | . | . | 1 | 0 | . | . | . | . | . | .
Cc1c(S(=O)(=O)NC2CCCCCC2)c(=O)n(C)c(=O)n1C | -2 | -4 | 1 | 7 | 2 | 8 | . | . | . | . | .

Source: PubChem BioAssay (Sanford-Burnham Center for Chemical Genomics)
